Assay results from ChEMBL document CHEMBL1136621 (Bioorg Med Chem Lett, 2003).
Each block holds one compound with its values, some of them ahead of it.

Columns and labels:
[1] = system: carboxylesterase (Homo sapiens); experiment: Relative susceptibility to human carboxylesterase in liver and intestine (L/I ratio)
Cocaine esterase [2] = target: T1, Cocaine esterase (Homo sapiens, UniProt O00748); experiment: Susceptibility to carboxylesterase in human liver at a concentration 2.5 mM; assay type: tissue-based; conditions: 2500 µM
T1 sequence (O00748 whole entry): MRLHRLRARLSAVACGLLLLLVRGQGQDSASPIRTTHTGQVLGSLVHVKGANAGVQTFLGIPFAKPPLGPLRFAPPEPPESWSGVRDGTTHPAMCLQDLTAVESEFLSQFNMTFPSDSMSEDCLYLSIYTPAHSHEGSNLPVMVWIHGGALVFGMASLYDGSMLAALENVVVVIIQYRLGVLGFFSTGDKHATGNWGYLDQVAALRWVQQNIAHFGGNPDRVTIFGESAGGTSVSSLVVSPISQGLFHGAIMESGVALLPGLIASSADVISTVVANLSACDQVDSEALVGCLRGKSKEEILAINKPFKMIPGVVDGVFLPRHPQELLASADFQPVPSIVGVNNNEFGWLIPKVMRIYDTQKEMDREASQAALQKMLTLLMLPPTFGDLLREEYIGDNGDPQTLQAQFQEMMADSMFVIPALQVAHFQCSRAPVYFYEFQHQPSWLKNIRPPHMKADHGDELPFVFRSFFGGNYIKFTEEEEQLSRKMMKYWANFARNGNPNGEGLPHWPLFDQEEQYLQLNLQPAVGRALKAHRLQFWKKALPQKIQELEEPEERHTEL
How it was run: (§1)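 Crude enzyme extracts from human liver and intestine; substrate at 2.5 mM. Conversion rate expressed as nmol/mg protein/h. L/I is the ratio of the liver rate to the intestine rate.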

Cocaine esterase [3] = target: T1, Cocaine esterase; experiment: Susceptibility to carboxylesterase in human intestine at a concentration 2.5 mM; assay type: tissue-based; conditions: 2500 µM
How it was run: as §1

[4] = target: Cytidine deaminase (Homo sapiens) (UniProt P32320); experiment: Susceptibility to Cyd deaminase at a substrate concentration of 2.0 mM
Cytidine deaminase (Homo sapiens), sequence (P32320 whole entry): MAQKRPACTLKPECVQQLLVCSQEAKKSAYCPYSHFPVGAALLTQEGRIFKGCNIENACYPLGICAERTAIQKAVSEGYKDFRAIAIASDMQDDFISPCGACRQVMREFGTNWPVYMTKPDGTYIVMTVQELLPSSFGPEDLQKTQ

[5] = target: T2, Thymidine phosphorylase (Homo sapiens) (UniProt P19971); experiment: Susceptibility to thymidine phosphorylase (ThdPase) at a substrate concentration of 1.0 mM
T2 sequence (whole entry): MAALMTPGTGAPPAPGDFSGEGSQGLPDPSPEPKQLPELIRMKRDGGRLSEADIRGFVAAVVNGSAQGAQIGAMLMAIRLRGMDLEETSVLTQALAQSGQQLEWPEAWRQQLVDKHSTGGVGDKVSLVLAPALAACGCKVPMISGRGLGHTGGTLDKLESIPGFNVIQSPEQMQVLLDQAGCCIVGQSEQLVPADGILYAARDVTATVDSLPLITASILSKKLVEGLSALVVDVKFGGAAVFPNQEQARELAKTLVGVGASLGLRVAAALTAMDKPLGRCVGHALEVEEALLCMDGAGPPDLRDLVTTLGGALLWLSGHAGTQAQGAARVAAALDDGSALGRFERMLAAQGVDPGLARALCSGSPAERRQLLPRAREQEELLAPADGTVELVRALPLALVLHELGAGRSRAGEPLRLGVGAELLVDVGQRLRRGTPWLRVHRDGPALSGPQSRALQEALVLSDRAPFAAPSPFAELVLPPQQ

[6] = target: T3, Dihydropyrimidine dehydrogenase [NADP(+)] (Homo sapiens, UniProt Q12882); experiment: Inhibitory activity against dihydropyrimidine dehydrogenase (DPD)
T3 sequence (Q12882 whole entry): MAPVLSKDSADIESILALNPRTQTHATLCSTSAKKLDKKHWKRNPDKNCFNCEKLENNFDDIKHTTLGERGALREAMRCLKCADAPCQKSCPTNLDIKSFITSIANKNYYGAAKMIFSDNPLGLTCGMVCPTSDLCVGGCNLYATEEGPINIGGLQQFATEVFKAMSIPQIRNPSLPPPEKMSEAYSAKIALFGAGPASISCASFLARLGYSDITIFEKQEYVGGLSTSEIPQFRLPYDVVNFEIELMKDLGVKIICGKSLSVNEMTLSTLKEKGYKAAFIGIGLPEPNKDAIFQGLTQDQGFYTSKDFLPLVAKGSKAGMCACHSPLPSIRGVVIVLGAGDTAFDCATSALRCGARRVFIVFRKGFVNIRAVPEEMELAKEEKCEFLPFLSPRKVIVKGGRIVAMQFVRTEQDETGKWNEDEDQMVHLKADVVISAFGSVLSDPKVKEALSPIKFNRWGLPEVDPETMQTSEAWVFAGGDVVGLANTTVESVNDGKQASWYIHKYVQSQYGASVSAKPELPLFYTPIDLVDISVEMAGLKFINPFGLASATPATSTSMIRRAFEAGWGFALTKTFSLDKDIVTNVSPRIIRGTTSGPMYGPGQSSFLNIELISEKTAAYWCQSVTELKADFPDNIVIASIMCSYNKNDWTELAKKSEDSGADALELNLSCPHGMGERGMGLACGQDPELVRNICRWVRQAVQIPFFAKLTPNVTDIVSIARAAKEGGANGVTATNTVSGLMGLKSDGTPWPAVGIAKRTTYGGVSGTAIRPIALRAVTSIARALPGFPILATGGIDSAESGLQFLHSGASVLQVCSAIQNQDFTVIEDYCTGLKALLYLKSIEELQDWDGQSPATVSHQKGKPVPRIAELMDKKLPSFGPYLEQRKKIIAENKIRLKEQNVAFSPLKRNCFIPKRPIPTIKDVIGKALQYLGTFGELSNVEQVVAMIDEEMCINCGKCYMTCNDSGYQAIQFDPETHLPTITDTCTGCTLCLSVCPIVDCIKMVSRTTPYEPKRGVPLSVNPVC

Mus musculus [7] = experiment: Tumour concentration of 5-FU in HT-3 (human cervical cancer) xenograft mice at 1.38 mg/kg oral dose co-administered with 135 mg/kg Capecitabine; assay type: functional
[8] = Ratio of tumor and plasma 5-FU concentration in HT-3 (human cervical cancer) xenograft mice on co-administration with Capecitabine; assay type: functional
Homo sapiens [9] = organism: Homo sapiens; experiment: Susceptibility to human liver enzyme at a concentration 2.5 mM; assay type: functional
How it was run: as §1

Mus musculus [10] = experiment: Tumour concentration of 5-FU in HT-3 (human cervical cancer) xenograft mice at 33.7 mg/kg oral dose co-administered with 135 mg/kg Capecitabine; assay type: functional
[11] = Stability in serum determined 1 hour after treatment; assay type: ADME, cell-free; conditions: read-out: Stability
How it was run: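 Compound incubated in serum; stability reported as the percentage remaining after 1 h.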

Homo sapiens [12] = organism: Homo sapiens; experiment: Susceptibility to human intestine enzyme at a concentration 2.5 mM; assay type: functional
How it was run: as §1

[13] = Stability at pH 2.0-7.4 determined 2 hours after treatment; assay type: physicochemical; conditions: buffer, read-out: Stability
How it was run: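 Compound held in aqueous solution at pH 2.0–7.4 for 2 h at 37 °C. Stability reported as the percentage of compound remaining.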

Mus musculus [14] = experiment: Plasma concentration of 5-FU in HT-3 (human cervical cancer) xenograft mice at 33.7 mg/kg oral dose co-administered with 135 mg/kg Capecitabine; assay type: functional, organism-based
Lung carcinoma cell line = experiment: Antitumor activity in human lung carcinoma; assay type: functional
Mus musculus [15] = experiment: Tumour concentration of 5-FU in HT-3 (human cervical cancer) xenograft mice at 135 mg/kg oral dose; assay type: functional
Mus musculus [16] = experiment: Plasma concentration of 5-FU in HT-3 (human cervical cancer) xenograft mice at 135 mg/kg oral dose; assay type: functional, organism-based; set-up: dose 135 mg/kg

Susceptibilty Ratio (Liver/Intestine) [1]: 5
Susceptibility (Cocaine esterase [2]): 90 nmol/mg protein/h
Susceptibility (Cocaine esterase [3]): 18 nmol/mg protein/h
Structure (SMILES): CCCCCOC(=O)Nc1nc(=O)n([C@@H]2O[C@H](C)[C@@H](O)[C@H]2O)cc1I

Relative susceptibility [4]: 0.14
Structure (SMILES): C=Cc1cn([C@@H]2O[C@H](C)[C@@H](O)[C@H]2O)c(=O)nc1N

Relative susceptibility [5]: < 0.01
Structure (SMILES): C[C@H]1O[C@@H](n2cc(/C=C/c3ccccc3)c(=O)[nH]c2=O)[C@H](O)C1O (single isomer, unassigned)

IC50 [6]: 220 nM
Structure (SMILES): O=c1[nH]cc(I)c(=O)[nH]1

IC50 [6]: 43 nM
Structure (SMILES): Oc1ncc(/C=C/c2ccccc2)c(O)n1

Susceptibilty Ratio (Liver/Intestine) [1]: > 22
Susceptibility (Cocaine esterase [2]): 110 nmol/mg protein/h
Susceptibility (Cocaine esterase [3]): < 5 nmol/mg protein/h
Structure (SMILES): C=Cc1cn([C@@H]2O[C@H](C)[C@@H](O)[C@H]2O)c(=O)nc1NC(=O)OCCCCC

IC50 [6]: 97 nM
Structure (SMILES): O=c1[nH]cc(Cc2cccc(OCc3ccccc3)c2)c(=O)[nH]1

IC50 [6]: 14 nM
Structure (SMILES): C#Cc1c[nH]c(=O)[nH]c1=O

Relative susceptibility [5]: 1
Structure (SMILES): C[C@H]1O[C@@H](n2cc(F)c(=O)[nH]c2=O)[C@H](O)C1O (single isomer, unassigned)

IC50 [6]: 89 nM
Structure (SMILES): C=Cc1cnc(O)nc1O
Tumour_[5-FU] (Mus musculus [7]): 12 nmol/g
Ratio_tumour/plasma [8]: 3.8

Relative susceptibility [4]: 1
Structure (SMILES): C[C@H]1O[C@@H](n2cc(F)c(N)nc2=O)[C@H](O)[C@@H]1O

Relative susceptibility [5]: 0.2
Structure (SMILES): C=Cc1cn([C@@H]2O[C@H](C)C(O)[C@H]2O)c(=O)[nH]c1=O (single isomer, unassigned)

Relative susceptibility [4]: 0.33
Structure (SMILES): C[C@H]1O[C@@H](n2cc(I)c(N)nc2=O)[C@H](O)[C@@H]1O

Relative susceptibility [5]: 2.3
Structure (SMILES): C[C@H]1O[C@@H](n2cc(I)c(=O)[nH]c2=O)[C@H](O)C1O (single isomer, unassigned)

IC50 [6]: 200 nM
Structure (SMILES): N#Cc1c[nH]c(=O)[nH]c1=O

Relative susceptibility [5]: 5
Structure (SMILES): C#Cc1cn([C@@H]2O[C@H](C)C(O)[C@H]2O)c(=O)[nH]c1=O (single isomer, unassigned)

remaining at 1 h [11]: 61%
remaining at 2 h [13]: 100%
Structure (SMILES): C=Cc1cn([C@@H]2O[C@H](C)[C@@H](OC(C)=O)[C@H]2OC(C)=O)c(=O)nc1N
Susceptibility (Homo sapiens [9]): 130 nmol/mg protein/h
Tumour_[5-FU] (Mus musculus [10]): 13 nmol/g
Susceptibility (Homo sapiens [12]): 28 nmol/mg protein/h
Ratio_tumour/plasma [8]: 13
Plasma [5-FU] (Mus musculus [14]): 1 nmol/mL

Susceptibility (Cocaine esterase [2]): 79 nmol/mg protein/h
Susceptibility (Cocaine esterase [3]): 5.3 nmol/mg protein/h
Structure (SMILES): CCCCCOC(=O)Nc1nc(=O)n([C@@H]2O[C@H](C)[C@@H](O)[C@H]2O)cc1F [CAPECITABINE]
Activity (Lung carcinoma cell line): 377 mg/kg
Tumour_[5-FU] (Mus musculus [15]): 3.5 nmol/g
Plasma [5-FU] (Mus musculus [16]): 0.62 nmol/mL

Relative susceptibility [4]: 0.034
Structure (SMILES): C#Cc1cn([C@@H]2O[C@H](C)[C@@H](O)[C@H]2O)c(=O)nc1N

Relative susceptibility [5]: < 0.01
Structure (SMILES): C[C@H]1O[C@@H](n2cc(Cc3cccc(OCc4ccccc4)c3)c(=O)[nH]c2=O)[C@H](O)C1O (single isomer, unassigned)

Relative susceptibility [5]: < 0.01
Structure (SMILES): C[C@H]1O[C@@H](n2cc(C#N)c(=O)[nH]c2=O)[C@H](O)C1O (single isomer, unassigned)
